In ChEMBL document CHEMBL1165965, “Synthesis and structure-activity relationships of 1,2,3,4-tetrahydropyrido[2,3-b]pyrazines as potent and selective inhibitors of the anaplastic lymphoma kinase” (Bioorg Med Chem, 2010):

Assays:
[1] = molecular target: Mitogen-activated protein kinase 8 (Homo sapiens) (UniProt P45983); assay: Inhibition of JNK1 at 1 uM
Outline: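 Single-concentration screen on the Ambit KINOMEscan platform, run against a panel of 250–400 kinases. Per-kinase inhibition was also summarized as S(90), the fraction of kinases inhibited by more than 90%.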

[2] = molecular target: Mitogen-activated protein kinase 11 (Homo sapiens) (UniProt Q15759); assay: Inhibition of p38-beta at 1 uM
[3] = molecular target: MAP/microtubule affinity-regulating kinase 3 (Homo sapiens) (UniProt P27448); assay: Inhibition of MARK3 at 1 uM
Outline: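 Kinase-panel screen using KINOMEscan technology, with 250–400 kinases per panel. Each compound was tested at a single concentration, and inhibition of each kinase was recorded. Selectivity was summarised as S(90), the fraction of kinases inhibited by more than 90%.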

[4] = molecular target: Cyclin-dependent kinase 2 (Homo sapiens) (UniProt P24941); assay: Inhibition of CDK2 at 1 uM
Outline: (§1)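 Ambit KINOMEscan screen at a single concentration across a 250–400 kinase panel, recorded as percent inhibition. Selectivity was expressed as S(90), the fraction of kinases inhibited >90%.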

[5] = molecular target: Serine/threonine-protein kinase MRCK gamma (Homo sapiens) (UniProt Q6DT37); assay: Inhibition of DMPK2 at 1 uM
Outline: (§2)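 Single-concentration screen using Ambit Bioscience KINOMEscan technology across a panel of 250–400 kinases. Per-kinase inhibition from this screen was summarized as S(90), the fraction of kinases inhibited by more than 90%.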

[6] = molecular target: Ephrin type-A receptor 7 (Homo sapiens) (UniProt Q15375); assay: Inhibition of EPHA7 at 1 uM; outline: as §2
[7] = molecular target: Aurora kinase B (Homo sapiens) (UniProt Q96GD4); assay: Inhibition of AURKB at 1 uM; outline: as §1
[8] = molecular target: T1, Membrane-associated tyrosine- and threonine-specific cdc2-inhibitory kinase (Homo sapiens) (UniProt Q99640); assay: Inhibition of PKMYT1 at 1 uM
T1 sequence (whole entry): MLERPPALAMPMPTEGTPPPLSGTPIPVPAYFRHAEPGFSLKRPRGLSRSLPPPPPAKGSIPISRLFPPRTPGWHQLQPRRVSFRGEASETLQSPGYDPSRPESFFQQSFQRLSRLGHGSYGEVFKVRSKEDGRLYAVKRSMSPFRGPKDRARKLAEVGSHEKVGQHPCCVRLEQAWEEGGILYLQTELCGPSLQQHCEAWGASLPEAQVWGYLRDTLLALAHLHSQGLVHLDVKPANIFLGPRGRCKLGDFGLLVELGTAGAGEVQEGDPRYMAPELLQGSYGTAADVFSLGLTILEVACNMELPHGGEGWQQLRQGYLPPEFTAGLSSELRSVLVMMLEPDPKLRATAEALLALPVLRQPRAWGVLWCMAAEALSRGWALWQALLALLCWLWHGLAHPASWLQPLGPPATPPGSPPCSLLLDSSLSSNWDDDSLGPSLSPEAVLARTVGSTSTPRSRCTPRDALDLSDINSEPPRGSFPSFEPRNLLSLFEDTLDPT

[9] = molecular target: Casein kinase I isoform gamma-1 (Homo sapiens) (UniProt Q9HCP0); assay: Inhibition of CSNK1G1 at 1 uM; outline: as §2
[10] = molecular target: Calcium/calmodulin-dependent protein kinase type 1D (Homo sapiens) (UniProt Q8IU85); assay: Inhibition of CAMK1D at 1 uM; outline: as §1
[11] = molecular target: T2, Mitogen-activated protein kinase 12 (Homo sapiens) (UniProt P53778); assay: Inhibition of p38-gamma at 1 uM
T2 sequence (whole entry): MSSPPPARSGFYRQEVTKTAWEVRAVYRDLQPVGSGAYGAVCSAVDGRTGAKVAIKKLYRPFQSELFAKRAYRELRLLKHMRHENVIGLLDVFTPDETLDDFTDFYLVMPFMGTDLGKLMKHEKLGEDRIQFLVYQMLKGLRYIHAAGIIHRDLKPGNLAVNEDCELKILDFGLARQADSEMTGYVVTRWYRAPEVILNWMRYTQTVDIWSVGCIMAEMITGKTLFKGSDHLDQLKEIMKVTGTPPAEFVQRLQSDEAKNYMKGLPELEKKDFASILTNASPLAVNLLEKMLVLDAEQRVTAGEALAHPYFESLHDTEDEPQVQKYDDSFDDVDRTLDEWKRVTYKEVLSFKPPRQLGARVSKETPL

[12] = molecular target: Serine/threonine-protein kinase PAK 6 (Homo sapiens) (UniProt Q9NQU5); assay: Inhibition of PAK6 at 1 uM
[13] = molecular target: Rho-associated protein kinase 2 (Homo sapiens) (UniProt O75116); assay: Inhibition of ROCK2 at 1 uM
[14] = molecular target: T3, Serine/threonine-protein kinase D3 (Homo sapiens) (UniProt O94806); assay: Inhibition of PRKD3 at 1 uM
T3 sequence (whole entry): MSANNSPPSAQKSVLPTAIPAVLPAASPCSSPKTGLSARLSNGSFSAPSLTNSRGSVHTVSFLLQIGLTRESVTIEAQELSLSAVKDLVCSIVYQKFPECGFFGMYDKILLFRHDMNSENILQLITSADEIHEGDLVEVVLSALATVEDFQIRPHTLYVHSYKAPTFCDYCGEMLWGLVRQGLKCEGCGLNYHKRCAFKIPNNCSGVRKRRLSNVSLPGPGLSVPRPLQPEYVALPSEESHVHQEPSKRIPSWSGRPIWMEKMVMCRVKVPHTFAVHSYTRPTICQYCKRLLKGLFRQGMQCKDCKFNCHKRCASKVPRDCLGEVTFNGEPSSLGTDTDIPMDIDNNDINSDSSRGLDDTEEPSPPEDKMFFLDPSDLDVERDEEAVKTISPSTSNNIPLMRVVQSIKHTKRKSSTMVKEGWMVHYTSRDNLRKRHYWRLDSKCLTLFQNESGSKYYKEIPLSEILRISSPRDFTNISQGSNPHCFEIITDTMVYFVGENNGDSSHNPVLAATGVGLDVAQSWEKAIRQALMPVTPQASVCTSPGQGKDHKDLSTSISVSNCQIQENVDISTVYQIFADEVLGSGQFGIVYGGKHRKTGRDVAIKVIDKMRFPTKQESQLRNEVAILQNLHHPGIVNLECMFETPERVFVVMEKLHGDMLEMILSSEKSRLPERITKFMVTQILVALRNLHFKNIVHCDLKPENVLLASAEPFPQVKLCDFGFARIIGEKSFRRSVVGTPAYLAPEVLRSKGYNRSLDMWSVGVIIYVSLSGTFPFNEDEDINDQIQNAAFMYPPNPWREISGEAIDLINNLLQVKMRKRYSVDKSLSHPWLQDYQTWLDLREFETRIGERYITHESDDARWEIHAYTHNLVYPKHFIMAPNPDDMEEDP

Measured: inhibition

Chain of Mitogen-activated protein kinase 8 (Homo sapiens) (P45983 whole entry): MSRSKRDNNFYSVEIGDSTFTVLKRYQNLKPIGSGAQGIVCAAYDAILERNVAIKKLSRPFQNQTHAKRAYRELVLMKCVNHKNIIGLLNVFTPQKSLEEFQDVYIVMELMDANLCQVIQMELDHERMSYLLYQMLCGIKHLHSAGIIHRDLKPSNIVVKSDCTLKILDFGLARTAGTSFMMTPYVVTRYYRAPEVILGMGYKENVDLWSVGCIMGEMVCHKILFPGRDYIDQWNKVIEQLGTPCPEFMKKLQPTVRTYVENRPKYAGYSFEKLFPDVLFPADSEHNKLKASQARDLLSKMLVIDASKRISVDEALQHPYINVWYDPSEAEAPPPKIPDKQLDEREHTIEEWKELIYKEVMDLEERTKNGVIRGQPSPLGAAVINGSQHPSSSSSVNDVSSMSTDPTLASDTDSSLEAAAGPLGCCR
Chain of Casein kinase I isoform gamma-1 (Homo sapiens) (Q9HCP0 whole entry, looked up, canonical isoform): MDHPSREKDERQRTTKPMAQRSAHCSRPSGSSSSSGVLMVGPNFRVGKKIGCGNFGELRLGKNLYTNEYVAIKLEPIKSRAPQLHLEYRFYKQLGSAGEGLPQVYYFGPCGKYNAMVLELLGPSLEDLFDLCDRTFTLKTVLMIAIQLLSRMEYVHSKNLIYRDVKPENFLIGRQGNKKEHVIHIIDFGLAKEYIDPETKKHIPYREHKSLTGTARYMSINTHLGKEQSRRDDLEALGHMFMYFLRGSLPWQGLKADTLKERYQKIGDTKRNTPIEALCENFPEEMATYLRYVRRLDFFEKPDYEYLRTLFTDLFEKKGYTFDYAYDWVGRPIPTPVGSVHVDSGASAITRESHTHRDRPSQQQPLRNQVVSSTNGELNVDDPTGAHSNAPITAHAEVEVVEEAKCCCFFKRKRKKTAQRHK
Chain of Serine/threonine-protein kinase MRCK gamma (Homo sapiens) (Q6DT37 whole entry): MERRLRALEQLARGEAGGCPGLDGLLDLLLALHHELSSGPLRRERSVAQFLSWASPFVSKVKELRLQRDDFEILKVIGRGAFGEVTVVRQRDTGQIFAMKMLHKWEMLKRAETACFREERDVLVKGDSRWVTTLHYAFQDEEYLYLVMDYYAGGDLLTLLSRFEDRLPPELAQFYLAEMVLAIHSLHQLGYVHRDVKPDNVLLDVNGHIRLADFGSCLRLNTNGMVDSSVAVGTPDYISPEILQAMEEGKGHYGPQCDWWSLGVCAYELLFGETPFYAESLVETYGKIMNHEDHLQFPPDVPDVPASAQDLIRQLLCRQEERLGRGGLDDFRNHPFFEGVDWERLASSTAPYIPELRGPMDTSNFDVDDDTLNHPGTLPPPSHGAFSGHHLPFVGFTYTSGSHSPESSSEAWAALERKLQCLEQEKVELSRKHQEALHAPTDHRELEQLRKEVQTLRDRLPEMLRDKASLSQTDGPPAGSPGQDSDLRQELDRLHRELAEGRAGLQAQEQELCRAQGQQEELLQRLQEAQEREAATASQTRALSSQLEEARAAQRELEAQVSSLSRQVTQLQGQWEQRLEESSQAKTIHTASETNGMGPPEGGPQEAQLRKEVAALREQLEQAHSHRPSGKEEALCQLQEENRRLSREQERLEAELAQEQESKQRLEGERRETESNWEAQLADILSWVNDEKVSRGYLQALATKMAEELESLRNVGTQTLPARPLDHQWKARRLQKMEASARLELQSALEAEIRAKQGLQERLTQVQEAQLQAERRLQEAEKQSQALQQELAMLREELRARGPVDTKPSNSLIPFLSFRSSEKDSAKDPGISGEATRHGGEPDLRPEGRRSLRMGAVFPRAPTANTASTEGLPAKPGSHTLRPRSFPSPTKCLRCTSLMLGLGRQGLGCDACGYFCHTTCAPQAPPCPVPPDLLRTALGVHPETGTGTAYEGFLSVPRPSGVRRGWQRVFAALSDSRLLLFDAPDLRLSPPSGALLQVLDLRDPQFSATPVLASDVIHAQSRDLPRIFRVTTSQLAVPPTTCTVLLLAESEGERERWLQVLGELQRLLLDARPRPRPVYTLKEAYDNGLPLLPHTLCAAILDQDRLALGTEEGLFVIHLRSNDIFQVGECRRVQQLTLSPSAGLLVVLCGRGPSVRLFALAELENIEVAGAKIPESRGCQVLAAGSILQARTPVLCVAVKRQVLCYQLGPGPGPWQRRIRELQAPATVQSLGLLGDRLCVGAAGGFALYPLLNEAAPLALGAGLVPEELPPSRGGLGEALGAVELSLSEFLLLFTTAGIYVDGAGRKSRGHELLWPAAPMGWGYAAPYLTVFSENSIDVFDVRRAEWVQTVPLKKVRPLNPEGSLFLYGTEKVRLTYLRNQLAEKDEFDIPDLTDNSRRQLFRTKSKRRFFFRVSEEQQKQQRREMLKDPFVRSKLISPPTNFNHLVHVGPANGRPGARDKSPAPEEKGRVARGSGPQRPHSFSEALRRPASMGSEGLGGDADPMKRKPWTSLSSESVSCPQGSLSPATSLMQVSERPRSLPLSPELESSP
Chain of MAP/microtubule affinity-regulating kinase 3 (Homo sapiens) (P27448 whole entry, looked up): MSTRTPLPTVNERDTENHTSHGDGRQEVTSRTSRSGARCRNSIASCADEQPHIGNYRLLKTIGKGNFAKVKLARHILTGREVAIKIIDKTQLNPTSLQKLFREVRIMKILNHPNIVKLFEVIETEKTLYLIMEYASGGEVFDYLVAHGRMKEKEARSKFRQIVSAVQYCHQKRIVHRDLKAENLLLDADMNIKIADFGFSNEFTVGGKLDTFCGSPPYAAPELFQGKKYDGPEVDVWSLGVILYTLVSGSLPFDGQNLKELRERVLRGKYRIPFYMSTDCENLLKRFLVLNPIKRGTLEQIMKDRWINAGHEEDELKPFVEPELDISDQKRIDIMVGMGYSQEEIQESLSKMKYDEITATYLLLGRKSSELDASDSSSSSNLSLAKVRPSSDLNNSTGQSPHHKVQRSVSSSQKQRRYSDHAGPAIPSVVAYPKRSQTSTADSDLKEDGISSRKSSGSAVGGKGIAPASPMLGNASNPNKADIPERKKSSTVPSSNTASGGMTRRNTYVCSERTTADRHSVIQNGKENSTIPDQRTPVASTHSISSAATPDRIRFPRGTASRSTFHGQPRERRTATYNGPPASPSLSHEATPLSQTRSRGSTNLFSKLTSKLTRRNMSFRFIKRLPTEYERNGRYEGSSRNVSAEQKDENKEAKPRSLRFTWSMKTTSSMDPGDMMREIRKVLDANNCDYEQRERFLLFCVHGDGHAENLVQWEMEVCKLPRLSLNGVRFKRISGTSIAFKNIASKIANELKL
Chain of Mitogen-activated protein kinase 11 (Homo sapiens) (Q15759 whole entry): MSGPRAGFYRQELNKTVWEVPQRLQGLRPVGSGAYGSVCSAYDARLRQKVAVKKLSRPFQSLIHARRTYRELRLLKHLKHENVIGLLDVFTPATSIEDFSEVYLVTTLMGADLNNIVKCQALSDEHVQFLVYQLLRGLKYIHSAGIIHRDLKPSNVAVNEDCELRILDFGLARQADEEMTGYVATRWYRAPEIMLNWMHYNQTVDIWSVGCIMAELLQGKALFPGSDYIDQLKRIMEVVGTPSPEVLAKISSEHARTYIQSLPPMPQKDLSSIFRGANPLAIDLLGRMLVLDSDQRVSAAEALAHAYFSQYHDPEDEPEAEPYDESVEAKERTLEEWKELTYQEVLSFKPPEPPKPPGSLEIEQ
Chain of Ephrin type-A receptor 7 (Homo sapiens) (Q15375 28-998 limits assumed): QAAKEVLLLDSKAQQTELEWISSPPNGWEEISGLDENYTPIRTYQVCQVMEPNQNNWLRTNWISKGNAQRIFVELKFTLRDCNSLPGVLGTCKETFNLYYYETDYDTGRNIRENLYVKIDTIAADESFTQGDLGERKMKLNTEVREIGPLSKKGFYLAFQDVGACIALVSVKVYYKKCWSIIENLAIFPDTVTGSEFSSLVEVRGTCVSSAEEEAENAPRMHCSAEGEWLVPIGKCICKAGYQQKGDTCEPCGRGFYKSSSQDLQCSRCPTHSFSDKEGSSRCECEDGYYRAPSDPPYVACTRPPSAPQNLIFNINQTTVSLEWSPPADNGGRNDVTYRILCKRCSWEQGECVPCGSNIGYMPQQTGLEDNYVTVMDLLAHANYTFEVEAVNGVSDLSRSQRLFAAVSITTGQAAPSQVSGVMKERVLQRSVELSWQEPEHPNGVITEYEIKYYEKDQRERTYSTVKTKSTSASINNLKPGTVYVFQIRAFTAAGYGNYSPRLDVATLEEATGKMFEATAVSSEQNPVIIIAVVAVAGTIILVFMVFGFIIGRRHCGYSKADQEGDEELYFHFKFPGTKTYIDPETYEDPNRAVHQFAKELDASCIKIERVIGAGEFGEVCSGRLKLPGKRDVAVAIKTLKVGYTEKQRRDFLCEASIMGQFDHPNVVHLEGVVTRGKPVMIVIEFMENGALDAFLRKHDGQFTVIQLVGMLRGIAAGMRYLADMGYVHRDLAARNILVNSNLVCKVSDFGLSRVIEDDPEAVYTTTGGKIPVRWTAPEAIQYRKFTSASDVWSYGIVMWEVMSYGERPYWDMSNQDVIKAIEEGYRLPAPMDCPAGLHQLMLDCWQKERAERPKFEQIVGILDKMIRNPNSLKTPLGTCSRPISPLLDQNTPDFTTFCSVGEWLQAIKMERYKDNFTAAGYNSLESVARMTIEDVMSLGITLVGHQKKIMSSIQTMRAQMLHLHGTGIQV
Chain of Calcium/calmodulin-dependent protein kinase type 1D (Homo sapiens) (Q8IU85 whole entry, looked up): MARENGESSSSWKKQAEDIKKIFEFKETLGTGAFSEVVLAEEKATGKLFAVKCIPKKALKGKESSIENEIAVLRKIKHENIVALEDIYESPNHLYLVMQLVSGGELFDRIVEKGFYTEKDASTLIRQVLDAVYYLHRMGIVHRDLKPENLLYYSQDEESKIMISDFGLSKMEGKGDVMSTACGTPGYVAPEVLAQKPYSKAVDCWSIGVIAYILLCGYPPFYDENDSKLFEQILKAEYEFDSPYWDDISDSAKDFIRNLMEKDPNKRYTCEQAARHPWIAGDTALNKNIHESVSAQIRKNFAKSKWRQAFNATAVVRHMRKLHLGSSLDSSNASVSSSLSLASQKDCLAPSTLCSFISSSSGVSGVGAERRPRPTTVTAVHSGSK

O=C(c1ccc(-c2cnc3c(c2)N(Cc2cc(Cl)ccc2C(F)(F)F)CCN3)cc1)N1CCC(N2CCCC2)CC1
not listed: [13] | [14]
< 50%: all other assays above

O=C(O)c1ccc(-c2cnc3c(c2)N(Cc2cc(Cl)ccc2C(F)(F)F)CCN3)cc1
not listed: [13] | [14]
< 50%: all other assays above

CN1CCN(c2ccc(-c3cnc4c(c3)N(Cc3cc(Cl)ccc3C(F)(F)F)CCN4)cn2)CC1
< 50%: all assays above

O=C(c1ccc(-c2cnc3c(c2)N(Cc2cc(Cl)ccc2C(F)(F)F)CCN3)cc1)N1CCCCC1
not listed: [13] | [14]
< 50%: all other assays above

COC1CCN(C(=O)c2ccc(-c3cnc4c(c3)N(Cc3cc(Cl)ccc3C(F)(F)F)CCN4)cc2)CC1
not listed: [13] | [14]
< 50%: all other assays above
